{"source": "ChEMBL document CHEMBL5705894", "about": "“SB1518, a novel macrocyclic pyrimidine-based JAK2 inhibitor for the treatment of myeloid and lymphoid malignancies” (Leukemia, 2011)", "key": {"[1]": {"system": "Tyrosine-protein kinase JAK2 (Homo sapiens), O60674 [V617F]", "sequence (O60674 whole entry V617F)": "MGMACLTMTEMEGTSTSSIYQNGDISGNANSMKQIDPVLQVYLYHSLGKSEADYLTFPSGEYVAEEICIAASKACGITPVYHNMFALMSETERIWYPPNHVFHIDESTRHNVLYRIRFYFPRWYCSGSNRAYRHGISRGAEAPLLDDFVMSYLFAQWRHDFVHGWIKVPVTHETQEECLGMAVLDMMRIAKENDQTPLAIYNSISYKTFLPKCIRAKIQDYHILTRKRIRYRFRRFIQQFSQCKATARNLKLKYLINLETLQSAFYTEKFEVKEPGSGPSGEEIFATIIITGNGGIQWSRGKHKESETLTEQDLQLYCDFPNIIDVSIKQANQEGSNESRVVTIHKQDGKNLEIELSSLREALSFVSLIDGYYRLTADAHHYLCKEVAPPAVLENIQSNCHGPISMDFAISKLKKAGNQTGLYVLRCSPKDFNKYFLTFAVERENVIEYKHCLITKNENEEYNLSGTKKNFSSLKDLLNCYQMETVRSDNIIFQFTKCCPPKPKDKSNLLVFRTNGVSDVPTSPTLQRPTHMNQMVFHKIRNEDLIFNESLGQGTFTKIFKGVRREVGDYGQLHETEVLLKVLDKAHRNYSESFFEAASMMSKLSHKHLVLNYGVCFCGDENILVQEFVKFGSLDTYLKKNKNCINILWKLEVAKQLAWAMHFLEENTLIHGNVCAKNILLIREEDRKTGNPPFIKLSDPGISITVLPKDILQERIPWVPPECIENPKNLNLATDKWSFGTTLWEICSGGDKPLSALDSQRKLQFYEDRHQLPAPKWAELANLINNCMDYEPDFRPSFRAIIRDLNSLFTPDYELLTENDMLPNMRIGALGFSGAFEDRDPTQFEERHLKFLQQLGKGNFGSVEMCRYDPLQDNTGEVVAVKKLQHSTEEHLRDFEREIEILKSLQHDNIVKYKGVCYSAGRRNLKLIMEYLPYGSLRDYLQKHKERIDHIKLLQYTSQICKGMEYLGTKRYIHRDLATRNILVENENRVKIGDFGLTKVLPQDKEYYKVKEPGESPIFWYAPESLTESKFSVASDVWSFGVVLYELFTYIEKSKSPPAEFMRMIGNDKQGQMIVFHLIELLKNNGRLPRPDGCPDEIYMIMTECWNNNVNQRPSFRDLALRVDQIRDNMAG", "conditions": "HEL 92.1.7, dose 1000.0 nM, time 3.0 hrs"}, "[2]": {"experiment": "Toxicity in athymic BALB/c nude mouse xenografted with mouse Ba/F3 cells harboring JAK2 V617F mutant assessed as spleen weight at 150 mg/kg, po administered for 13 days relative to control", "conditions": "in vivo, 312 h"}, "[3]": {"experiment": "Cytotoxicity against human Myeloid progenitor cells assessed as inhibition of colony growth formation", "type": "toxicity, cell-based, Myeloid progenitor cell", "outline": "(§1)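 PBMCs from PV patients, 2–8 × 10^5 per plate, were plated in minimal methylcellulose medium with graded drug concentrations or DMSO, in triplicate. After 14 days, erythroid (BFU-E, CFU-E) and myeloid (CFU-M, CFU-GM) colonies were counted.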"}, "[4]": {"experiment": "Toxicity in athymic BALB/c nude mouse xenografted with mouse Ba/F3 cells harboring JAK2 V617F mutant assessed as liver weight at 150 mg/kg, po administered for 12 days relative to control", "type": "organism-based, BaF3", "conditions": "in vivo, 288 h, time 12 day", "outline": "(§2)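 Ba/F3-JAK2V617F cells (2 × 10^6 in serum-free medium) were injected into the tail vein of BALB/c nude mice. From day 4 after inoculation, mice got SB1518 by oral gavage (10 ml/kg) at 50 or 150 mg/kg once daily. Groups held 10 mice, and four naive mice gave baseline values.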"}, "[5]": {"experiment": "Toxicity in SCID Beige mouse xenografted with human SET2 cells assessed as increase in body weight at 150 mg/kg, po administered for 18 days relative to control", "type": "organism-based", "conditions": "in vivo, 432 h, time 18 day"}, "[6]": {"experiment": "Cytotoxicity against human EPC cells derived from healthy volunteers assessed as inhibition of cell viability incubated for 48 hrs by CellTiterGlo assay", "type": "toxicity, cell-based", "outline": "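Erythroid progenitors expanded from PBMCs of PV patients or normal volunteers using a 2-step protocol. On day 12 of expansion, cells were exposed to compound for 48 h and viability was read by CellTiter-Glo. Day-12 cells were phenotyped by CD71/CD235A flow staining.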"}, "[7]": {"experiment": "Induction of apoptosis in human EPC cells derived from polycythemia vera patients assessed as activation of caspase-3/7 level incubated for 16 hrs", "type": "toxicity, cell-based", "conditions": "human, epc, time 16 hrs"}, "[8]": {"experiment": "AUC (0 to infinity) in athymic BALB/c nude mouse xenografted with mouse BaF3 cells at 150 mg/kg, po administered for 24 hrs by HPLC analysis", "type": "ADME, organism-based", "conditions": "in vivo"}, "[9]": {"experiment": "Toxicity in athymic BALB/c nude mouse xenografted with mouse Ba/F3 cells harboring JAK2 V617F mutant assessed as platelet count at 150 mg/kg, po administered for 12 days by ScilVET abc hematology analyzer method", "type": "organism-based, BaF3", "conditions": "in vivo, 288 h, time 12 day", "outline": "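Engraftment model: BALB/c nude mice were given 2 × 10^6 Ba/F3-JAK2V617F cells i.v. by tail vein. Once-daily oral gavage (10 ml/kg) of 50 or 150 mg/kg began on day 4 after inoculation, with 10 mice per group and four naive mice as baseline. Blood counts were taken on a veterinary hematology analyzer.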"}, "[10]": {"experiment": "Toxicity in SCID Beige mouse xenografted with human SET2 cells assessed as decrease in body weight at 75 mg/kg, po administered for 18 days relative to control", "type": "organism-based", "design": "scale not given: the % may be the effect or the level left", "conditions": "in vivo, 432 h, time 18 day"}, "[11]": {"experiment": "Toxicity in SCID Beige mouse xenografted with human SET2 cells assessed as platelet count at 150 mg/kg, po administered for 18 days by ScilVET abc hematology analyzer method", "type": "organism-based", "conditions": "in vivo, 432 h, time 18 day"}, "[12]": {"experiment": "Toxicity in SCID Beige mouse xenografted with human SET2 cells assessed as hematocrit count at 150 mg/kg, po administered for 18 days by ScilVET abc hematology analyzer method", "type": "organism-based", "conditions": "in vivo, 432 h, time 18 day"}, "[13]": {"experiment": "Induction of apoptosis in human EPC cells derived from healthy volunteers assessed as activation of caspase-3/7 level incubated for 16 hrs", "type": "toxicity, cell-based"}, "[14]": {"experiment": "Toxicity in athymic BALB/c nude mouse xenografted with mouse Ba/F3 cells harboring JAK2 V617F mutant assessed as weight loss at 150 mg/kg, po administered for 12 days", "type": "organism-based, BaF3", "conditions": "in vivo, 288 h, time 12 day", "outline": "as §2"}, "[15]": {"experiment": "Cytotoxicity against human Erythroid progenitor cells assessed as inhibition of colony growth formation", "type": "toxicity, cell-based, Erythroid progenitor cell", "outline": "as §1"}, "[16]": {"system": "BaF3", "experiment": "Cytotoxicity against mouse BaF3 cells expressing JAK2 V617F mutant xenografted in athymic BALB/c nude mouse assessed as inhibition of cell viability administered for 24 hrs by CellTiterGlo assay", "type": "toxicity, cell-based", "conditions": "in vivo, po, 150 mg/kg"}, "[17]": {"experiment": "Toxicity in athymic BALB/c nude mouse xenografted with mouse Ba/F3 cells harboring JAK2 V617F mutant assessed as hematocrit count at 150 mg/kg, po administered for 12 days by ScilVET abc hematology analyzer method", "type": "organism-based, BaF3", "conditions": "in vivo, 288 h, time 12 day", "outline": "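BALB/c nude mice were injected in the tail vein with 2 × 10^6 Ba/F3-JAK2V617F cells in serum-free medium. Oral dosing at 50 or 150 mg/kg once daily began on day 4, with 10 mice per group and 4 naive baseline mice. Blood counts were taken on a hematology analyzer.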"}, "[18]": {"experiment": "Toxicity in SCID Beige mouse xenografted with human SET2 cells assessed as leukopenia at 150 mg/kg, po administered for 18 days by ScilVET abc hematology analyzer method", "type": "organism-based", "conditions": "in vivo, 432 h, time 18 day"}}, "note": "Calls of active or inactive are those of the source. The rule behind the calls is not given here.", "data": [{"smiles": "CC(C)(C)c1nc2c3ccc(F)cc3c3c(=O)[nH]ccc3c2[nH]1", "values": [{"measurement": "inhibition", "setting": "[1]", "result": "Active"}]}, {"smiles": "Cc1cnc(Nc2ccc(OCCN3CCCC3)cc2)nc1Nc1cccc(S(=O)(=O)NC(C)(C)C)c1", "values": [{"measurement": "inhibition", "setting": "[1]", "result": "Active"}]}, {"smiles": "C1=C/COCc2cc(ccc2OCCN2CCCC2)Nc2nccc(n2)-c2cccc(c2)COC/1", "note": "[PACRITINIB]", "values": [{"measurement": "Activity", "setting": "[2]", "result": 60, "unit": "%"}, {"measurement": "IC50", "setting": "[3]", "result": 63, "unit": "nM"}, {"measurement": "Activity", "setting": "[4]", "result": 92, "unit": "%"}, {"measurement": "Activity", "setting": "[5]", "result": 0.2, "unit": "%"}, {"measurement": "IC50 at 48 h", "setting": "[6]", "result": 230, "unit": "nM"}, {"measurement": "Activity", "setting": "[7]", "result": "Dose-Dependent Effect"}, {"measurement": "AUC(0-inf)", "setting": "[8]", "result": 220, "unit": "ng·h/mL"}, {"measurement": "Activity", "setting": "[9]", "result": "Non-Toxic"}, {"measurement": "Activity", "setting": "[10]", "result": 10.1, "unit": "%"}, {"measurement": "Activity", "setting": "[11]", "result": "Non-Toxic"}, {"measurement": "Activity", "setting": "[12]", "result": "Non-Toxic"}, {"measurement": "EC50 at 16 h", "setting": "[13]; EPC cells derived from healthy volunteers", "result": 224, "unit": "nM"}, {"measurement": "Activity", "setting": "[13]; epc, 16 h", "result": "Dose-Dependent Effect"}, {"measurement": "Activity", "setting": "[14]", "result": "Non-Toxic"}, {"measurement": "IC50", "setting": "[15]", "result": 63, "unit": "nM"}, {"measurement": "FIC50", "setting": "[16]", "result": 0.16, "unit": "µM"}, {"measurement": "Activity", "setting": "[17]", "result": "Non-Toxic"}, {"measurement": "Activity", "setting": "[18]", "result": "Non-Toxic"}]}]}
